This note sets out measurements from ChEMBL document CHEMBL3600323, “Structure-Activity and Structure-Property Relationship and Exploratory in Vivo Evaluation of the Nanomolar Keap1-Nrf2 Protein-Protein Interaction Inhibitor” (J Med Chem, 2015).

Molecules are shown by their SMILES. Converted amounts (≈) assume the structure as drawn. The source made the active and inactive calls. The calls are words filed in the database; no cut-off is given here.

The term logD denotes lipophilicity at a set pH, counting ionised and neutral species. A high value points to a more lipophilic compound. In general, solubility refers to the concentration that dissolves in the medium under given conditions. As usually defined, the IC50 is the concentration that gives 50% inhibition.

Data set [1] in a line: Lipophilicity, log D of the compound. The format is physicochemical. Particulars: octanol/water. In short, it runs like this: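 log D at pH 7.4 measured by Avdeef−Bucher potentiometric titration on a Gemini Profiler instrument.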
The nature of data set [2]: Solubility of the compound. The format is physicochemical. Put shortly: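 Intrinsic solubility determined by the pH-metric method, a potentiometric acid−base titration, using the pSOL model.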
A further data set has as its target Keap1/Nrf2 (Homo sapiens, UniProt Q14145). Kind of data set: Inhibition of Keap1 Kelch domain-Nrf2 ETGE (unknown origin) protein-protein interaction incubated for 30 mins by fluorescence polarization competition assay. A general note: Fluorescence polarisation rises when a labelled molecule tumbles more slowly, as on binding a larger partner.
For data set [3], the system named is Mus musculus. Description: Anti-inflammatory in LPS-challenged C57BL/6 mouse model of acute inflammation assessed as reduction in IL6 level at 10 mg/kg, ip for 3 days pre-treated for 3 days followed by LPS challenge 24 hrs after last dose and measured 5 hrs post LPS challenge by ELISA method. The format is functional, organism-based. In short, it runs like this: (§1)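 Female C57BL/6 mice (12−16 weeks), randomised, n = 10 per group; single daily IP injection on days −3, −2, −1, then 300 μg LPS IP 24 h after the last dose (day 0). Controls were saline-only and saline plus LPS, with dexamethasone 10 mg/kg/day as positive control. Sera taken 5 h post-LPS; plasma frozen at −20 °C and cytokines read by double-sandwich ELISA; mean ± SEM.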
(An ELISA detects its analyte on a solid surface through an enzyme-linked reagent.)

The subject of data set [4] is Mus musculus. Description: Anti-inflammatory in LPS-challenged C57BL/6 mouse model of acute inflammation assessed as reduction in IFNgamma level at 10 mg/kg, ip for 3 days pre-treated for 3 days followed by LPS challenge 24 hrs after last dose and measured 5 hrs post LPS challenge by ELISA method. The format is functional, organism-based. Put shortly: as §1
Data set [5] concerns Mus musculus. Kind of data set: Anti-inflammatory in LPS-challenged C57BL/6 mouse model of acute inflammation assessed as reduction in TNFalpha level at 10 mg/kg, ip for 3 days pre-treated for 3 days followed by LPS challenge 24 hrs after last dose and measured 5 hrs post LPS challenge by ELISA method. The data set is classed as functional, organism-based. Put shortly:
as §1

For data set [6], the system named is Mus musculus. Kind of data set: Anti-inflammatory in LPS-challenged C57BL/6 mouse model of acute inflammation assessed as reduction in IL17 level at 10 mg/kg, ip for 3 days pre-treated for 3 days followed by LPS challenge 24 hrs after last dose and measured 5 hrs post LPS challenge by ELISA method. The data set is classed as functional, organism-based. Put shortly:
as §1

The test system of data set [7] is Mus musculus. Kind of data set: Anti-inflammatory in LPS-challenged C57BL/6 mouse model of acute inflammation assessed as reduction in IL12 level at 10 mg/kg, ip for 3 days pre-treated for 3 days followed by LPS challenge 24 hrs after last dose and measured 5 hrs post LPS challenge by ELISA method. The format is functional, organism-based. In short, it runs like this:
as §1

The subject of data set [8] is Mus musculus. Kind of data set: Toxicity in LPS-challenged C57BL/6 mouse model of acute inflammation at 80 mg/kg, ip for 3 days pre-treated for 3 days followed by LPS challenge 24 hrs after last dose and measured 5 hrs post LPS challenge. Particulars: in vivo. The data set is classed as organism-based. Put shortly: (§2)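 Female C57BL/6 mice (12−16 weeks), n = 10 per group, dosed IP once daily on days −3 to −1, then challenged with 300 μg LPS IP 24 h after the last dose. Body weight and signs of acute toxicity were monitored during the pretreatment period.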

The test system of data set [9] is Mus musculus. Kind of data set: Toxicity in LPS-challenged C57BL/6 mouse model of acute inflammation assessed as changes in body weight at 80 mg/kg, ip for 3 days pre-treated for 3 days followed by LPS challenge 24 hrs after last dose and measured 5 hrs post LPS challenge. The data set is classed as organism-based. As to conditions: in vivo. Put shortly: as §2

Data set [10] concerns Mus musculus. Kind of data set: Toxicity in LPS-challenged C57BL/6 mouse model of acute inflammation assessed as changes in body weight at 10 mg/kg, ip for 3 days pre-treated for 3 days followed by LPS challenge 24 hrs after last dose and measured 5 hrs post LPS challenge. The data set is classed as organism-based. As to conditions: in vivo. Put shortly:
as §2

Data set [11] relates to Mus musculus. Description: Toxicity in LPS-challenged C57BL/6 mouse model of acute inflammation at 10 mg/kg, ip for 3 days pre-treated for 3 days followed by LPS challenge 24 hrs after last dose and measured 5 hrs post LPS challenge. As to conditions: in vivo. The format is organism-based. Put shortly:
as §2

Sequence of Keap1/Nrf2 (Q16236 whole entry, the tested form may be a part): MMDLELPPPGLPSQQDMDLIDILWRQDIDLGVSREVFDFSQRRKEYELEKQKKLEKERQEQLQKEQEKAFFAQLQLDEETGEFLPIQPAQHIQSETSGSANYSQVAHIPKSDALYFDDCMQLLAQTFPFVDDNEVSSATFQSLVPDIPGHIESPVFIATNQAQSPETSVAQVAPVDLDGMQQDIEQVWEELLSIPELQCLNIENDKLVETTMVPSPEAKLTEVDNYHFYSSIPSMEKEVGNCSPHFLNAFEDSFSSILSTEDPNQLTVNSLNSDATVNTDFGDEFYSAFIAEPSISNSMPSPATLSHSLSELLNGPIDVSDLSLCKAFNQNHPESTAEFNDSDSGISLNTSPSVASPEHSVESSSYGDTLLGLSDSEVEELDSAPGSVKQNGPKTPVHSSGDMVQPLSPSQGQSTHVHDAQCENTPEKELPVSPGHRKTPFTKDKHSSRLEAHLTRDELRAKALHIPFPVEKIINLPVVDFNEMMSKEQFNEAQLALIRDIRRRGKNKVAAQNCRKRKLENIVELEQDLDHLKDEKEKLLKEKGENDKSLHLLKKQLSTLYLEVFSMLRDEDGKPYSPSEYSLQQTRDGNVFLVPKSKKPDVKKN
Sequence of Keap1/Nrf2 (Q14145 whole entry, the tested form may be a part): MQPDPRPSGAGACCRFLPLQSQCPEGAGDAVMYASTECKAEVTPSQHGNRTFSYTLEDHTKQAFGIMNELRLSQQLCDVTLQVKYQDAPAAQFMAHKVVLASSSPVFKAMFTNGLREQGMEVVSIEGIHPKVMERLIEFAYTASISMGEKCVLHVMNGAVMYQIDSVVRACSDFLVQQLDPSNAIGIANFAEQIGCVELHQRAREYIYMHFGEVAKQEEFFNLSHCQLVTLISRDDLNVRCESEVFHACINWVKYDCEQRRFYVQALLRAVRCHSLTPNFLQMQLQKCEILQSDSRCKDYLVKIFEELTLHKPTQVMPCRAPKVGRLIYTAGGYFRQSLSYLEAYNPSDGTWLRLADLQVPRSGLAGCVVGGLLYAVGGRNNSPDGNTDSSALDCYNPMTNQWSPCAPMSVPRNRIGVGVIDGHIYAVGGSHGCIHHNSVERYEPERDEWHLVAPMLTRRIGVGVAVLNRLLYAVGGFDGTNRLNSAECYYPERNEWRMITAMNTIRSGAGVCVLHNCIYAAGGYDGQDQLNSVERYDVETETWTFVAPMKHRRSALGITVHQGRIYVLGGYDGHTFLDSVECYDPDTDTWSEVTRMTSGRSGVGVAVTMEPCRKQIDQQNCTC

`CC(C)(C)c1ccc(S(=O)(=O)N(CC(=O)O)c2ccc(N(CC(=O)O)S(=O)(=O)c3ccc(C(C)(C)C)cc3)c3ccccc23)cc1` came in with a logD in data set [1] of 5.2. Also, the solubility in [2] (read-out: solubility) was 1.6 µg/mL (≈ 2.4 µM). The compound further had an IC50 at Keap1/Nrf2 of 50.2 nM.

Consider `COc1ccc(S(=O)(=O)N(CC(=O)O)c2ccc(N(CC(=O)O)S(=O)(=O)c3ccc(OC)cc3)c(C)c2)cc1`, for which, at Keap1/Nrf2, the IC50 amounted to 1670 nM.

Consider `Cc1ccc(S(=O)(=O)N(CC(=O)O)c2ccc(N(CC(=O)O)S(=O)(=O)c3ccc(C)cc3)c3ccccc23)cc1`, for which the logD in data set [1] was 0.93. The solubility in data set [2] (read-out: solubility) stood at 248 µg/mL (≈ 426 µM). Moreover, the concentration for half-maximal inhibition (IC50) at Keap1/Nrf2 came to 18.1 nM.

`Cc1ccc(S(=O)(=O)N(CC(=O)O)c2ccc(N(CC(=O)O)S(=O)(=O)c3ccc(C)cc3)cc2)cc1` gave an IC50 on Keap1/Nrf2 of 966 nM.

For the compound `Cc1cc(C)c(S(=O)(=O)N(CC(=O)O)c2ccc(N(CC(=O)O)S(=O)(=O)c3c(C)cc(C)cc3C)c3ccccc23)c(C)c1`, the logD in data set [1] was found to be 3.44. Besides, the solubility in [2] (read-out: solubility) amounted to 20 µg/mL (≈ 31.3 µM). The same compound returned an IC50 at Keap1/Nrf2 of 979 nM.

Compound `N#Cc1ccc(S(=O)(=O)N(CC(=O)O)c2ccc(N(CC(=O)O)S(=O)(=O)c3ccc(C#N)cc3)c3ccccc23)cc1` gave a logD in [1] of 0.65. Moreover, the solubility in data set [2] (read-out: solubility) worked out at 1100 µg/mL (≈ 1820 µM). Besides, the IC50 at Keap1/Nrf2 is 118 nM.

Turning to `O=C(O)CN(c1ccc(N(CC(=O)O)S(=O)(=O)c2ccc(OC(F)(F)F)cc2)c2ccccc12)S(=O)(=O)c1ccc(OC(F)(F)F)cc1`, in [1], the logD amounted to 0.93. The solubility in data set [2] (read-out: solubility) stood at 12.3 µg/mL (≈ 17 µM). The IC50 at Keap1/Nrf2 stood at 179 nM.

At Keap1/Nrf2, `COc1ccc(S(=O)(=O)N(CC(=O)O)c2ccc(N(CC(=O)O)S(=O)(=O)c3ccc(OC)cc3)c(OC)c2)cc1` returned an IC50 of 602 nM.

Compound `O=C(O)CN(c1ccc(N(CC(=O)O)S(=O)(=O)c2ccc(C(F)(F)F)cc2)c2ccccc12)S(=O)(=O)c1ccc(C(F)(F)F)cc1` registered a logD in data set [1] of 2.81. Also, the solubility in [2] (read-out: solubility) stood at 12.3 µg/mL (≈ 17.8 µM). Moreover, on Keap1/Nrf2, the IC50 was determined as 122 nM.

Take `O=C(O)CN(c1ccc(N(CC(=O)O)S(=O)(=O)c2ccc(Br)cc2)c2ccccc12)S(=O)(=O)c1ccc(Br)cc1`: the logD in [1] was 4.29. The solubility in data set [2] (read-out: solubility) was 5.7 µg/mL (≈ 8 µM). At Keap1/Nrf2, this compound registered an IC50 of 36.5 nM.

As to `COc1cccc(S(=O)(=O)N(CC(=O)O)c2ccc(N(CC(=O)O)S(=O)(=O)c3cccc(OC)c3)c3ccccc23)c1`, in data set [1], the logD was 0.89. For the same compound, the solubility in data set [2] (read-out: solubility) was found to be 16 µg/mL (≈ 26 µM). On Keap1/Nrf2, this compound showed an IC50 of 66.1 nM.

At Keap1/Nrf2, `COc1ccc(S(=O)(=O)N(CC(=O)O)c2cccc3c(N(CC(=O)O)S(=O)(=O)c4ccc(OC)cc4)cccc23)cc1` gave a half-inhibitory concentration (IC50) of 1860 nM.

Consider `CCCCc1ccc(S(=O)(=O)N(CC(=O)O)c2ccc(N(CC(=O)O)S(=O)(=O)c3ccc(CCCC)cc3)c3ccccc23)cc1`, for which, in data set [1], the logD amounted to 1.89. The compound further gave a solubility in data set [2] of 0.006 µg/mL (≈ 0.009 µM). Further, on Keap1/Nrf2, the IC50 turned out to be 42.2 nM.

`O=C(O)CN(c1ccc(N(CC(=O)O)S(=O)(=O)c2ccc(F)cc2)c2ccccc12)S(=O)(=O)c1ccc(F)cc1` showed a logD in data set [1] of 1.16. The solubility in [2] (read-out: solubility) stood at 3800 µg/mL (≈ 6430 µM). Besides, the IC50 at Keap1/Nrf2 turned out to be 54.3 nM.

Turning to `O=C(O)CN(c1ccc(N(CC(=O)O)S(=O)(=O)c2ccccc2)c2ccccc12)S(=O)(=O)c1ccccc1`, the log distribution coefficient (logD) in data set [1] came out at 0.45. Further, in data set [2] (read-out: solubility), the solubility was determined as 183 µg/mL (≈ 330 µM). Besides, at Keap1/Nrf2, the IC50 came to 34.3 nM.

In the case of `C[C@@H]1C[C@H]2[C@@H]3CCC4=CC(=O)C=C[C@]4(C)[C@@]3(F)[C@@H](O)C[C@]2(C)[C@@]1(O)C(=O)CO`, the inhibition result in the data set on Mus musculus [3], in the data set with Mus musculus [4], in the data set with Mus musculus [5], with Mus musculus [6] and in the data set with Mus musculus [7] was “Active” in each case.

On to `COc1ccc(S(=O)(=O)N(CC(=O)O)c2ccc(N(CC(=O)O)S(=O)(=O)c3ccc(OC)cc3)cc2)cc1`, for which the 50% inhibitory concentration (IC50) on Keap1/Nrf2 came out at 1450 nM.

In data set [1], `O=C(O)CN(c1ccc(N(CC(=O)O)S(=O)(=O)c2cccc3ccccc23)c2ccccc12)S(=O)(=O)c1cccc2ccccc12` yielded a logD of 3.9. Further, the solubility in data set [2] (read-out: solubility) is 5 µg/mL (≈ 7.64 µM). The compound further registered an IC50 at Keap1/Nrf2 of 47.4 nM.

On to `COc1ccc(S(=O)(=O)N(CC(=O)O)c2ccc(N(CC(=O)O)S(=O)(=O)c3ccc(OC)cc3)c3ccccc23)cc1`, for which the solubility in data set [2] (read-out: solubility) came to 388 µg/mL (≈ 631 µM).

Turning to `COc1ccc(S(=O)(=O)N(CC(=O)O)c2cc(C)c(N(CC(=O)O)S(=O)(=O)c3ccc(OC)cc3)cc2C)cc1`, at Keap1/Nrf2, the IC50 was found to be 10200 nM.

Take `CC(=O)Nc1ccc(S(=O)(=O)N(CC(=O)O)c2ccc(N(CC(=O)O)S(=O)(=O)c3ccc(NC(C)=O)cc3)c3ccccc23)cc1`: the Activity result with Mus musculus [8], with Mus musculus [9], in the data set on Mus musculus [10] and in the data set with Mus musculus [11] was “Non-toxic” throughout. In data set [1], this compound gave a logD of 1.02. The solubility in data set [2] (read-out: solubility) is 5000 µg/mL (≈ 7480 µM).

`O=C(O)CN(c1ccc(N(CC(=O)O)S(=O)(=O)c2ccc(Cl)cc2)c2ccccc12)S(=O)(=O)c1ccc(Cl)cc1`: in data set [1], the logD was found to be 2.11. The solubility in [2] (read-out: solubility) was 1200 µg/mL (≈ 1920 µM). This compound registered an IC50 at Keap1/Nrf2 of 42.3 nM.
